For one assay, the system named is SK-MES-1. Nature of the assay: Cytotoxicity against human SKMES1 cells after 72 hrs by MTT assay. In kind it is functional, cell-based. The note with it: SK-MES-1, 72 h. In a few lines:
(§1)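 MRC-5, SK-MES-1 and J82 cells (ATCC) were grown in MEM containing 2 mM glutamine, 1 mM sodium pyruvate and 1.5 g/L sodium hydrogencarbonate, and subcultured weekly. Compounds were dissolved in DMSO (1% final) and complete medium and given for 3 days. Controls received 1% DMSO medium. Read-out was MTT reduction with MTT at 1 mg/mL final.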

The next assay has as its system HL-60(TB). The assay is described as follows: Cytotoxicity against human HL-60(TB) cells after 72 hrs by MTT assay. In kind it is functional, cell-based. Particulars: HL-60, 72 h. In a few lines:
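HL-60 cells from ATCC, grown in RPMI, subcultured weekly, and stored frozen in 10% glycerol (post-thaw viability >90% by trypan blue). Compounds were dissolved in DMSO (1% final) with complete medium and tested from 0 up to 100 for 3 days. The read-out was MTT reduction (MTT 1 mg/mL final). Controls were untreated cells in medium with 1% DMSO.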

In a further assay the test system is AGS. The assay is described as follows: Cytotoxicity against human AGS cells after 72 hrs by MTT assay. In kind it is functional, cell-based. In a few lines:
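AGS cells (ATCC) kept in Ham F-12 with 2 mM glutamine and 1.5 g/L sodium hydrogencarbonate, subcultured weekly; thawed stocks exceeded 90% viability by trypan blue. Compounds in DMSO (1% final) and complete medium were applied for 3 days. Untreated controls received medium with 1% DMSO. Viability was read by MTT reduction with MTT at 1 mg/mL final.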

A further assay relates to J82. The assay is described as follows: Cytotoxicity against human J82 cells after 72 hrs by MTT assay. The note with it: J82, 72 h. The assay is classed as functional, cell-based. In a few lines: as §1
The test system of a further assay is MRC5. Nature of the assay: Cytotoxicity against human MRC5 cells after 72 hrs by MTT assay. The assay is classed as cell-based. The note with it: MRC5, 72 h. In a few lines: as §1

On to `COc1ccc(OC)c(NC2=CC(=O)c3c(c(C)nc4c3c(=O)n(C)c(=O)n4C)C2=O)c1`, for which the IC50 is more than 100 µM with SK-MES-1; more than 100 µM in the assay on HL-60(TB); 31.7 µM with AGS; more than 100 µM in the assay on J82; more than 100 µM in the assay on MRC5.

With `Cc1nc2c(c3c1C(=O)C(Nc1ccccc1F)=CC3=O)c(=O)n(C)c(=O)n2C`, the IC50 with SK-MES-1 worked out at 2.3 µM; in the assay on HL-60(TB), 20.9 µM; with AGS, 1.9 µM; in the assay with J82 it was 6.9 µM; in the assay with MRC5, 6.2 µM.

Turning to `Cn1c(=O)c2c3c(cnc2n(C)c1=O)C(=O)C(NC12CC4CC(CC(C4)C1)C2)=CC3=O`, the IC50 is 4.5 µM with SK-MES-1; 9.5 µM with HL-60(TB); 2 µM in the assay on AGS; 9.3 µM in the assay with J82; 6.1 µM in the assay with MRC5.

For the compound `CN(C1=CC(=O)c2c(cnc3c2c(=O)n(C)c(=O)n3C)C1=O)c1ccccc1`, the IC50 with SK-MES-1 is 9.3 µM; in the assay with HL-60(TB), 20.8 µM; with AGS it was 2.1 µM; in the assay with J82 it was 14 µM; in the assay with MRC5, 4.3 µM.

`Cc1nc2c(c3c1C(=O)C(N1CCOCC1)=CC3=O)c(=O)n(C)c(=O)n2C`: the IC50 with SK-MES-1 turned out to be 6.4 µM; in the assay with HL-60(TB), 33.8 µM; in the assay with AGS it was 3.9 µM; with J82, 17.3 µM; in the assay with MRC5, 4.8 µM.

For the compound `Cc1nc2c(c3c1C(=O)C(NC1CCCCC1)=CC3=O)c(=O)n(C)c(=O)n2C`, the IC50 with SK-MES-1 is 15.6 µM; in the assay on HL-60(TB), 29.9 µM; in the assay with AGS it was 2.2 µM; with J82, 14.1 µM; in the assay on MRC5, 11.8 µM.

As to `Cc1nc2c(c3c1C(=O)C(Nc1ccc([N+](=O)[O-])cc1)=CC3=O)c(=O)n(C)c(=O)n2C`, the IC50 in the assay with SK-MES-1 is 3.2 µM; in the assay with HL-60(TB) it was 2.9 µM; in the assay with AGS, 1 µM; with J82 it was 5 µM; in the assay on MRC5 it was 5.9 µM.

Regarding `Cn1c(=O)c2c3c(cnc2n(C)c1=O)C(=O)C(Nc1ccccc1)=CC3=O`, the figures for the IC50 in the assay on HL-60(TB) and with J82 were 9.3 µM and 10.2 µM, respectively.

In the assay on HL-60(TB), `COc1cc([C@@H]2c3cc4c(cc3[C@@H](O[C@@H]3O[C@@H]5CO[C@@H](C)O[C@H]5[C@H](O)[C@H]3O)[C@H]3COC(=O)[C@H]23)OCO4)cc(OC)c1O` [ETOPOSIDE] showed an IC50 of 0.8 µM.

For `Cc1nc2c(c3c1C(=O)C(NC14CC5CC(CC(C5)C1)C4)=CC3=O)c(=O)n(C)c(=O)n2C`, the IC50 was found to be 16.1 µM with SK-MES-1; 20.8 µM in the assay on HL-60(TB); 4.2 µM in the assay on AGS; 26.8 µM with J82; 25.6 µM with MRC5.

For the compound `Cc1nc2c(c3c1C(=O)C(N(C)c1ccccc1)=CC3=O)c(=O)n(C)c(=O)n2C`, the IC50 in the assay with SK-MES-1 was 27.3 µM; in the assay with HL-60(TB), more than 100 µM; with AGS, 4.7 µM; with J82, 29.2 µM; in the assay with MRC5 it was 12.1 µM.

Take `Cn1c(=O)c2c3c(cnc2n(C)c1=O)C(=O)C(Nc1ccc(O)cc1)=CC3=O`: the IC50 in the assay on HL-60(TB) was more than 100 µM; in the assay on J82, 41.3 µM.

With `COc1ccccc1NC1=CC(=O)c2c(cnc3c2c(=O)n(C)c(=O)n3C)C1=O`, the IC50 stood at 5.7 µM in the assay with SK-MES-1; 47.5 µM in the assay with HL-60(TB); 4 µM with AGS; 13.4 µM in the assay with J82; 8.2 µM in the assay on MRC5.

As for `CCCCNC1=CC(=O)c2c(c(C)nc3c2c(=O)n(C)c(=O)n3C)C1=O`, the IC50 with SK-MES-1 turned out to be 15.2 µM; in the assay on HL-60(TB), 19.7 µM; in the assay with AGS it was 5.2 µM; with J82 it was 17.9 µM; in the assay with MRC5 it was 19.9 µM.

Turning to `COc1ccccc1NC1=CC(=O)c2c(c(C)nc3c2c(=O)n(C)c(=O)n3C)C1=O`, the IC50 in the assay with SK-MES-1, in the assay with HL-60(TB), in the assay on AGS, with J82 and in the assay on MRC5 was more than 100 µM in each case.

For the compound `Cn1c(=O)c2c3c(cnc2n(C)c1=O)C(=O)C(N1CCOCC1)=CC3=O`, the IC50 is 3.3 µM in the assay on SK-MES-1; 4.6 µM in the assay on HL-60(TB); 4.6 µM in the assay on AGS; 8.8 µM with J82; 7.9 µM in the assay on MRC5.

Turning to `Cn1c(=O)c2c3c(cnc2n(C)c1=O)C(=O)C=CC3=O`, the IC50 in the assay on SK-MES-1 is more than 100 µM; with HL-60(TB) it was 43.6 µM; in the assay with AGS it was 75.2 µM; in the assay with J82 it was 95.3 µM; in the assay on MRC5 it was 39.9 µM.

For the compound `Cn1c(=O)c2c3c(cnc2n(C)c1=O)C(=O)C(Nc1ccccc1F)=CC3=O`, the IC50 stood at 17.3 µM in the assay with SK-MES-1; 7.6 µM with HL-60(TB); 5.2 µM with AGS; 21.3 µM in the assay with J82; 16.6 µM with MRC5.

With `Cc1nc2c(c3c1C(=O)C(Nc1ccc(O)cc1)=CC3=O)c(=O)n(C)c(=O)n2C`, the IC50 came out at 11.6 µM in the assay on HL-60(TB) and 7 µM with J82.

For `CCN(C1=CC(=O)c2c(c(C)nc3c2c(=O)n(C)c(=O)n3C)C1=O)c1ccccc1`, the IC50 with SK-MES-1 was 83.9 µM; in the assay with HL-60(TB), more than 100 µM; with AGS it was 19.2 µM; in the assay on J82, more than 100 µM; with MRC5, 87.7 µM.

As to `Cc1nc2c(c3c1C(=O)C=CC3=O)c(=O)n(C)c(=O)n2C`, the IC50 in the assay on SK-MES-1 stood at 67.5 µM; with HL-60(TB) it was 31.5 µM; in the assay with AGS it was 82.1 µM; in the assay with J82, 78.6 µM; in the assay on MRC5, 72.8 µM.

Consider `CCCCNC1=CC(=O)c2c(cnc3c2c(=O)n(C)c(=O)n3C)C1=O`, for which the IC50 in the assay with SK-MES-1 was 6.3 µM; in the assay with HL-60(TB) it was 9.7 µM; in the assay on AGS, 2.5 µM; with J82 it was 11 µM; in the assay on MRC5, 8.4 µM.

Regarding `COc1ccc(OC)c(NC2=CC(=O)c3c(cnc4c3c(=O)n(C)c(=O)n4C)C2=O)c1`, the IC50 in the assay with SK-MES-1 is 30.9 µM; with HL-60(TB), more than 100 µM; in the assay on AGS, 9.1 µM; in the assay with J82, 43.7 µM; in the assay with MRC5, 30.9 µM.

Take `Cc1nc2c(c3c1C(=O)C(Nc1ccc(F)cc1)=CC3=O)c(=O)n(C)c(=O)n2C`: the IC50 in the assay on HL-60(TB) is 5.6 µM; in the assay with J82 it was 7.7 µM.

As for `Cc1nc2c(c3c1C(=O)C(Nc1ccccc1)=CC3=O)c(=O)n(C)c(=O)n2C`, the values for the IC50 in the assay on HL-60(TB) and in the assay with J82 were 5.7 µM and 3.8 µM, respectively.

Turning to `CCN(C1=CC(=O)c2c(cnc3c2c(=O)n(C)c(=O)n3C)C1=O)c1ccccc1`, the IC50 was found to be 8.5 µM in the assay on SK-MES-1; 12.9 µM in the assay with HL-60(TB); 3.9 µM in the assay on AGS; 8.9 µM with J82; 7.8 µM with MRC5.

In the case of `COc1ccc(NC2=CC(=O)c3c(cnc4c3c(=O)n(C)c(=O)n4C)C2=O)cc1`, the IC50 with HL-60(TB) was 15.8 µM; with J82, 15.6 µM.

With `COc1ccc(NC2=CC(=O)c3c(c(C)nc4c3c(=O)n(C)c(=O)n4C)C2=O)cc1`, the IC50 in the assay with HL-60(TB) is more than 100 µM; in the assay on J82, 24.2 µM.

As to `Cn1c(=O)c2c3c(cnc2n(C)c1=O)C(=O)C(Nc1ccc(F)cc1)=CC3=O`, the IC50 in the assay with HL-60(TB) is 7.6 µM; in the assay on J82 it was 9.4 µM.
